Assay results published in ChEMBL document CHEMBL3259640 (J Med Chem, 2014).
pIC50: −log10 of the molar value. The source made the active and inactive calls. The calls are words filed in the database; no cut-off is given here.

Columns and labels:
[1] = target: T1, Kinetochore protein NDC80 homolog (Homo sapiens) (UniProt O14777); test: Inhibition of Hec1/Nek2 interaction in human MDA-MB-468 cells assessed as induction of Nek2 degradation at 100 nM by western blot analysis; format: cell-based
T1 sequence (whole entry): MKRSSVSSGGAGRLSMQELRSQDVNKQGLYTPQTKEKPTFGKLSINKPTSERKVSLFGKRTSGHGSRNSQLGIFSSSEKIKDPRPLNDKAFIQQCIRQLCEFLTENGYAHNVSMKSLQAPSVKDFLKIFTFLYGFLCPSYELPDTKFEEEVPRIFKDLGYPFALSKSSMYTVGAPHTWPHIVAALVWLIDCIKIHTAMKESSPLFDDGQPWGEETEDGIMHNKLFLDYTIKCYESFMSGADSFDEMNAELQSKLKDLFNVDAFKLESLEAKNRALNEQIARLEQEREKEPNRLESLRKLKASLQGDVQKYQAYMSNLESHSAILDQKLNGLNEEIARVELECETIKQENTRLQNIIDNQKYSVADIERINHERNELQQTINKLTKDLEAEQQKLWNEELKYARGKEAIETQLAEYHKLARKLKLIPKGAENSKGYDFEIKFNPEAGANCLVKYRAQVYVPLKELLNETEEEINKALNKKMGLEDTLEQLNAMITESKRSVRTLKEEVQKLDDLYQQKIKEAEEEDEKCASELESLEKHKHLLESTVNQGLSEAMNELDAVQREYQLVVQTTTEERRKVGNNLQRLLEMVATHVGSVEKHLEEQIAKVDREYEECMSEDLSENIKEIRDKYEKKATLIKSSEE
In short: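 MDA-MB-468 cells treated with compound at 100 nM, with or without MG132 at 500 nM. Lysates made in SDS sample buffer, run on SDS-PAGE and blotted to PVDF. Primary antibodies applied in 3% BSA-TBST, with HRP secondaries and enhanced chemiluminescence detection for Hec1 and Nek2.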

[2] = target: T1, Kinetochore protein NDC80 homolog (Homo sapiens); test: Inhibition of Hec1/Nek2 interaction in human K562 cells assessed as induction of Nek2 degradation after 24 hrs by western blot analysis; format: cell-based
In short: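 K562 cells exposed to DMSO or to 10, 100 or 1000 nM for 24 h. Nek2 and Hec1 detected by western blot in SDS sample buffer lysates, with actin as loading control and ECL detection.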

[3] = target: Vascular endothelial growth factor receptor 2 (Homo sapiens, UniProt P35968); test: Inhibition of VEGFR2 (unknown origin) assessed as [33P] incorporation in substrate by TopCount microplate scintillation counting analysis
[4] = system: MDA-MB-231; test: Antitumor activity against human MDA-MB-231 cells xenografted in BALB/c nu/nu mouse assessed as tumor volume at 20 mg/kg, iv qd for 28 days relative to control; format: functional
In short: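 Female BALB/c nu/nu mice, 5–8 weeks old, implanted subcutaneously in the right flank with 1 × 10⁷ MDA-MB-231 cells in matrigel. Dosing began at about 100 mm³ mean tumour volume; 5 mice/group. Arms: vehicle (5% DMSO, 10% Cremophor in water) IV once daily, 20 mg/kg IV once daily, or 150 mg/kg PO twice daily, for 28 days. Caliper volumes and body weight every 2 days; T/C on day 28.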

[5] = Growth inhibition of human PLC/PRF/5 cells; format: functional
[6] = target: Epidermal growth factor receptor (Homo sapiens, UniProt P00533); test: Inhibition of EGFR (unknown origin) assessed as [33P] incorporation in substrate by TopCount microplate scintillation counting analysis
[7] = system: Mus musculus; test: Toxicity in BALB/c nu/nu mouse xenografted with human MDA-MB-231 cells assessed as body weight loss at 20 mg/kg, iv qd for 28 days; format: organism-based; parameters: dose 20 mg/kg, route intravenous; settings: in vivo, 672 h
In short: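 Female BALB/c nu/nu mice, 5–8 weeks old, implanted subcutaneously in the right flank with 1 × 10⁷ MDA-MB-231 cells in matrigel. Treatment began at about 100 mm³ tumor volume; 5 mice per group. Dosing for 28 days: IV 20 mg/kg once daily or PO 150 mg/kg twice daily, in 5% DMSO/10% Cremophor in H₂O; vehicle controls included. Body weight and tumor size (caliper) recorded every 2 days.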

[8] = system: HeLa; test: Growth inhibition of human HeLa cells; format: functional
[9] = Growth inhibition of human RPTEC cells; format: cell-based
[10] = target: Serine/threonine-protein kinase B-raf (Homo sapiens, UniProt P15056); test: Inhibition of B-Raf (unknown origin) assessed as [33P] incorporation in substrate by TopCount microplate scintillation counting analysis
[11] = system: MDA-MB-468; test: Growth inhibition of human MDA-MB-468 cells; format: functional
[12] = Growth inhibition of human HuH7 cells; format: functional; settings: Huh-7
[13] = target: Cyclin-dependent kinase 1/cyclin B1 (Homo sapiens, UniProt P06493); test: Inhibition of Cdk1/cyclin B (unknown origin) assessed as [33P] incorporation in substrate by TopCount microplate scintillation counting analysis; format: protein-complex assay
[14] = system: K562; test: Growth inhibition of human K562 cells; format: functional
[15] = system: HeLa; test: Induction of apoptosis in human HeLa cells assessed as reduction in Mcl-1 protein expression at 1 uM after 24 to 48 hrs by western blot analysis; format: functional, cell-based
In short: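 HeLa cells given 1.0 μM compound, DMSO, or paclitaxel 100 nM for 24 and 48 h. Lysates made in SDS sample buffer, run on SDS-PAGE and transferred to PVDF. Blots probed for cleaved caspase-3, cleaved PARP, Bcl-2, Mcl-1 and XIAP, with actin as loading control, and detected by HRP-linked ECL.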

[16] = target: Platelet-derived growth factor receptor beta (Homo sapiens, UniProt P09619); test: Inhibition of PDGFR-beta (unknown origin) assessed as [33P] incorporation in substrate by TopCount microplate scintillation counting analysis
[17] = system: MDA-MB-231; test: Antiproliferative activity against human MDA-MB-231 cells assessed as cell viability after 96 hrs by CellTiter96 assay; format: functional, cell-based; settings: MDA-MB-231, 96 h
[18] = system: K562; test: Antiproliferative activity against human K562 cells assessed as cell viability after 96 hrs by CellTiter96 assay; format: functional, cell-based; settings: K562, 96 h
[19] = system: MDA-MB-468; test: Induction of mitotic abnormalities in human MDA-MB-468 cells assessed as proportion of cells displaying chromosomal misalignment at 10 nM after 48 hrs by immunofluorescent staining based microscopy (reference value: 21.4%); format: functional
[20] = system: HCT-116; test: Growth inhibition of human HCT116 cells; format: functional
[21] = AUC in Sprague-Dawley rat at 2 mg/kg, iv compound formulated with 5% DMSO, 10% cremophor and 85% water by LC-MS/MS analysis; format: ADME, organism-based; parameters: dose 2 mg/kg, route intravenous; settings: plasma
[22] = system: HepG2; test: Growth inhibition of human HepG2 cells; format: functional
[23] = system: MDA-MB-468; test: Induction of mitotic abnormalities in human MDA-MB-468 cells assessed as proportion of cells displaying multipolar spindles at 10 nM after 48 hrs by immunofluorescent staining based microscopy (reference value: […]); format: functional
[24] = system: MDA-MB-468; test: Induction of mitotic abnormalities in human MDA-MB-468 cells assessed as proportion of cells displaying multipolar spindles at 1000 nM after 48 hrs by immunofluorescent staining based microscopy (reference value: […]); format: functional

Chain of Epidermal growth factor receptor (P00533 whole entry): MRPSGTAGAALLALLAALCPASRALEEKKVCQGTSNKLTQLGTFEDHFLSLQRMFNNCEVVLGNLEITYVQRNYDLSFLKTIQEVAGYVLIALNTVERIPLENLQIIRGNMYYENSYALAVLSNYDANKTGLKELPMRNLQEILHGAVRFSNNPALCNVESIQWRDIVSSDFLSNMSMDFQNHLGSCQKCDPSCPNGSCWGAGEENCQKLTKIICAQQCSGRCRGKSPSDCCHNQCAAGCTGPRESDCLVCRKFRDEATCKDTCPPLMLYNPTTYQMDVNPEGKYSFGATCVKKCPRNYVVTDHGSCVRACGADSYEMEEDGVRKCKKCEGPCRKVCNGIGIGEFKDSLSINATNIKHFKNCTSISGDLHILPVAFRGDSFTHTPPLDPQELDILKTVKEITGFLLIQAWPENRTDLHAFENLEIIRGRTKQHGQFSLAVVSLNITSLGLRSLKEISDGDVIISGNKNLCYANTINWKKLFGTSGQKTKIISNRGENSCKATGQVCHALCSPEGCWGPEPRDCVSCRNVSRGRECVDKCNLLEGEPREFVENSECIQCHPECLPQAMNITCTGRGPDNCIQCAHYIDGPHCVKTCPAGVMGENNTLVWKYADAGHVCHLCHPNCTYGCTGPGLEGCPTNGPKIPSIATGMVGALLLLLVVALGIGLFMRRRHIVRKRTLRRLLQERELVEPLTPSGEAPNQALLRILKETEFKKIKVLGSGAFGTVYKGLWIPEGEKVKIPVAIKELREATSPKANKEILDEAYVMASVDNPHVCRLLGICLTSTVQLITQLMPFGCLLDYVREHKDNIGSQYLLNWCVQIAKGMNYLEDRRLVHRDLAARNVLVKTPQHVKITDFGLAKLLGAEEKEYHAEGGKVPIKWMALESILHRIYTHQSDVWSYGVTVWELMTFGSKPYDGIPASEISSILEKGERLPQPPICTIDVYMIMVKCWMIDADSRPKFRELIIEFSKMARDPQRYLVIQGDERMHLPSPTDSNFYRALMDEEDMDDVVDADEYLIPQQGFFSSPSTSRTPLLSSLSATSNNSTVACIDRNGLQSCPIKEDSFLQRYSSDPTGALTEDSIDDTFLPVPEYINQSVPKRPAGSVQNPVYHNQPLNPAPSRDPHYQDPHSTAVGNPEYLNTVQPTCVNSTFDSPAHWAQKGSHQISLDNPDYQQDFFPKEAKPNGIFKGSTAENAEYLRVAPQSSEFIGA
Chain of Cyclin-dependent kinase 1/cyclin B1 (P06493 whole entry): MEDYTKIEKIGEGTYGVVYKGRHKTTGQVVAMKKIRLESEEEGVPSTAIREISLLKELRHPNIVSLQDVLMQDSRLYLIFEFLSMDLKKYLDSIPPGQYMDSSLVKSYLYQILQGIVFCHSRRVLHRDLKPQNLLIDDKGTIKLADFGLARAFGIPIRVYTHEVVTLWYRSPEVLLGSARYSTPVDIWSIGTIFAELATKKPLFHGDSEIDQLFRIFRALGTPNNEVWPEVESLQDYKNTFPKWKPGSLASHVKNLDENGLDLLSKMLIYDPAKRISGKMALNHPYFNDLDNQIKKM
Chain of Cyclin-dependent kinase 1/cyclin B1 (P14635 whole entry, further chain): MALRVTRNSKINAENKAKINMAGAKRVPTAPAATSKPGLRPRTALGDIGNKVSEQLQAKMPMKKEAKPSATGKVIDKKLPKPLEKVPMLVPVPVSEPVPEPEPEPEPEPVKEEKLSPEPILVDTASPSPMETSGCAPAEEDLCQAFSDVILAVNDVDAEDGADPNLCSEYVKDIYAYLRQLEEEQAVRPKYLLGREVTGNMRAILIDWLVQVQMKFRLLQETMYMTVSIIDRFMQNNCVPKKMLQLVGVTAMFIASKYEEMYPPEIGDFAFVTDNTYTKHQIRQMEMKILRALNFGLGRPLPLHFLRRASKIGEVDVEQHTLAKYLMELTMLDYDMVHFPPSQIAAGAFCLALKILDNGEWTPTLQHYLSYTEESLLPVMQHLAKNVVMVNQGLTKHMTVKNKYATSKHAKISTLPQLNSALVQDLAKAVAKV
Chain of Platelet-derived growth factor receptor beta (P09619 whole entry): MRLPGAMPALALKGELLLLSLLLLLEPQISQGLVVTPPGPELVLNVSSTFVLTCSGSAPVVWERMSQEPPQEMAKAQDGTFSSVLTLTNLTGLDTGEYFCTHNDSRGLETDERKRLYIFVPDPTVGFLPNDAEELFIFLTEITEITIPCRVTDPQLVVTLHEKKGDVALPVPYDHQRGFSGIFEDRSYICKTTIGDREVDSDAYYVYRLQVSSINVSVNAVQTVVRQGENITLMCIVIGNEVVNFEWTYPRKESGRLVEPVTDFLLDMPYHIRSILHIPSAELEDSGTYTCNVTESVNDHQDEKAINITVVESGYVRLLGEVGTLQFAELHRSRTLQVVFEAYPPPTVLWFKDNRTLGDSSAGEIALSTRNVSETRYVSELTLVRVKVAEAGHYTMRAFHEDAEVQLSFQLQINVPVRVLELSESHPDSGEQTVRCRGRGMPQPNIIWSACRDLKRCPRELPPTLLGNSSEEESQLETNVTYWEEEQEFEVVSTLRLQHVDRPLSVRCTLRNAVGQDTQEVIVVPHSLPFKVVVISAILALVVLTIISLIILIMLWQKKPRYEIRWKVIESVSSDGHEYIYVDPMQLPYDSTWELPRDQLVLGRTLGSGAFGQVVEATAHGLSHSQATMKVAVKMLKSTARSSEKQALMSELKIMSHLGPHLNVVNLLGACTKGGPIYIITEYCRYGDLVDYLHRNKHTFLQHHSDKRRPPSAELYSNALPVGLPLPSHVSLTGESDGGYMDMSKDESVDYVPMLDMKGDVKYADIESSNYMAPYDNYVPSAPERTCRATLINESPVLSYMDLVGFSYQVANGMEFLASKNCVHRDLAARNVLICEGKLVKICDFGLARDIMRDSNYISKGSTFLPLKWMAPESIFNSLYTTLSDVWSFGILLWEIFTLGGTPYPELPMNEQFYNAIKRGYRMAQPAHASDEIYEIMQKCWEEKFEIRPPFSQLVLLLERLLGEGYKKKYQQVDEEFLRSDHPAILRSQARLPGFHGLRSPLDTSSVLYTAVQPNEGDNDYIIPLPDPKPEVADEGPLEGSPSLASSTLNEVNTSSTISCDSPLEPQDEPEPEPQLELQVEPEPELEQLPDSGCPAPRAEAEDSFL
Chain of Vascular endothelial growth factor receptor 2 (P35968 whole entry): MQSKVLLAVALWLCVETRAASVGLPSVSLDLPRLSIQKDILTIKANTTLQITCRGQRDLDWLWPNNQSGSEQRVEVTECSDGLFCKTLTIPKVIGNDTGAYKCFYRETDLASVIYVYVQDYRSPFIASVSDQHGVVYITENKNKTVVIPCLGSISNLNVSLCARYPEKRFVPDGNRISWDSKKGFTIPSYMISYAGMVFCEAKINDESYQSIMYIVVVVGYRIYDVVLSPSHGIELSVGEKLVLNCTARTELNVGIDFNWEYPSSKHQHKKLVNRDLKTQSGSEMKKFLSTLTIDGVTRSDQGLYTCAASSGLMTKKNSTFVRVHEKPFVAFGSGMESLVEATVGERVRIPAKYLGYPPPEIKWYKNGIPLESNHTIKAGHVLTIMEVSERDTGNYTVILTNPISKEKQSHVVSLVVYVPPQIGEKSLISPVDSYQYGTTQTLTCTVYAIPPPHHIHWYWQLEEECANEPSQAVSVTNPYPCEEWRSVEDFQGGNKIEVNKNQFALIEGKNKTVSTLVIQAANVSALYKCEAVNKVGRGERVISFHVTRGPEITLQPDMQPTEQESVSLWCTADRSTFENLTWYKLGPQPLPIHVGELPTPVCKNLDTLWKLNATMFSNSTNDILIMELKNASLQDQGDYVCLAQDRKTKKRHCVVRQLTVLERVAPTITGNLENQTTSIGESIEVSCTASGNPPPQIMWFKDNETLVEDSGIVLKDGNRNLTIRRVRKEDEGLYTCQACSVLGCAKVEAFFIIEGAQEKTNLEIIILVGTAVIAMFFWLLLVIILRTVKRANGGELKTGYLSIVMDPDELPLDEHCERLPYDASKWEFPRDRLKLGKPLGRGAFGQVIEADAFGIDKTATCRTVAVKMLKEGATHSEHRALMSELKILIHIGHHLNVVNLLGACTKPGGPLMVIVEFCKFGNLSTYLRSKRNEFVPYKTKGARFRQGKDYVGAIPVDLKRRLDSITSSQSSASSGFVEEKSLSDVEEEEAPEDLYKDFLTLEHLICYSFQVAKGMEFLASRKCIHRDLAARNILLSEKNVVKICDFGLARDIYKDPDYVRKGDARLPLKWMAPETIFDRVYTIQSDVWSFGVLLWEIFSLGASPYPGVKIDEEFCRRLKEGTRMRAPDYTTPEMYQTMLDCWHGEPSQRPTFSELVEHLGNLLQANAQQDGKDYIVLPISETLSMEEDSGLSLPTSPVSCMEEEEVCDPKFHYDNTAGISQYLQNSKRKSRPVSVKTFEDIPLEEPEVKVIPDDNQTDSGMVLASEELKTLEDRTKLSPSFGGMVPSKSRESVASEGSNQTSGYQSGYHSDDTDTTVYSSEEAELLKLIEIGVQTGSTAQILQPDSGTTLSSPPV

With `COc1ccc(Oc2cc(C)c(-c3csc(NC(=O)c4ccnc(F)c4)n3)c(C)c2)cc1` the Activity [1] was “Active”, the Activity [2] was “Dose-dependent effect” and the pIC50 [3] was less than 5.00. The T/C [4] was 32%, the GI50 [5] was 0.0796 µM and the pIC50 [6] was less than 5.00. The Activity [7] was less than 5%, the GI50 [8] was 0.0228 µM and the GI50 [9] was greater than 9 µM. It also gave a pIC50 [10] of less than 5.00, a GI50 [11] of 0.0296 µM and a GI50 [12] of 0.0796 µM. For the same compound, the pIC50 [13] was less than 5.00, the GI50 [14] was 0.0562 µM and the inhibition [15] was “Active”. It also gave a pIC50 [16] of less than 5.00, a pIC50 [17] of 7.70 and a pIC50 [18] of 7.79. For the same compound, the Activity [19] was 23.9%, the GI50 [20] was 0.0341 µM and the AUC [21] was 64.9 µM·h. The GI50 [22] was 0.191 µM, the Activity [23] was 16.9% and the Activity [24] was 46.7%.
